The subject of one assay is PC-12. Put plainly: Antioxidant activity against H2O2-induced impairment in rat PC12 cells at 0.16 to 100 uM after 3 hrs by MTT assay. Type of assay: functional, cell-based. Put shortly:
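PC12 cells in RPMI 1640 with 5% fetal calf serum, 10% horse serum, penicillin/streptomycin and 20 mM L-glutamine. Seeded at 1 × 10^6/mL, 24 h at 37 °C, 5% CO2. Then exposed to H2O2 (200 µM final) together with compound (0.16–100 µM final) for 3 h. PBS rinse, MTT 0.4 mg/mL for 4 h at 37 °C, DMSO solubilization, OD 570 nm. Viability %, n = 6, mean ± SD.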

For assay [1], the system named is Radical scavenging activity. The assay is described as follows: Antioxidant activity assessed as DPPH radical scavenging activity after 30 mins by spectrophotometry. The format is functional.

The structures appear in SMILES notation. Active and inactive are the calls of the source. The rule behind the calls is not given here.

For the molecule `COc1cc(CCCO)cc2c1O[C@H](c1ccc(O)cc1)[C@H]2CO`, in the assay on PC-12, the result was Active.
As to `COc1cc([C@H](O)[C@@H](CO)Oc2ccc(/C=C/CO)cc2OC)ccc1O` (relative stereo), in assay [1], the IC50 turned out to be 60.9 µM. Besides, the result in the assay with PC-12 was Active.
Take `COc1cc(C(=O)CCO)cc2c1O[C@H](c1ccc(O)cc1)[C@H]2CO` (relative stereo): the result in the assay with PC-12 was Active.
The same measure, in the same setting: for `COc1cc(C(=O)[C@@H]2CO[C@H](c3ccc(O)cc3)[C@H]2CO)ccc1O[C@H](CO)[C@@H](O)c1ccc(O)cc1` (relative stereo) the value was “Active”; for `COc1cc([C@H]2OC[C@H]3[C@@H]2CO[C@@H]3c2ccc(O)cc2)cc2c1O[C@H](c1ccc(O)cc1)[C@H]2CO` (relative stereo), “Active”.
Regarding `COC(c1ccc(O)cc1)[C@H]1CO[C@@H](c2ccc(O)cc2)[C@@H]1CO` (relative stereo) [CHUSHIZISIN G], the IC50 in assay [1] was 281 µM.
`COc1cc(/C=C/CO)ccc1O[C@H](CO)[C@H](O)c1ccc(O)cc1` (relative stereo) [CHUSHIZISINS A]: the IC50 in assay [1] stood at 237 µM. Besides, the outcome in the assay on PC-12 was Active.
Consider `COc1cc(/C=C/CO)ccc1O[C@H](CO)[C@@H](O)c1ccc(O)cc1` (relative stereo) [CHUSHIZISINS B], for which the IC50 in assay [1] is 156 µM.
On the same count and under the same terms, for `COc1cc(CCCO)ccc1O[C@H](CO)[C@@H](O)c1ccc(O)cc1` (relative stereo) [CHUSHIZISINS D] the value was 274 µM.

The record behind these values is ChEMBL document CHEMBL1151851, “Antioxidant Lignans from the Fruits of Broussonetia papyrifera” (J Nat Prod, 2009).
